According to publication PMC9444296 (Investigative Radiology, 2022):
“Also recorded” adds a separate entry of the source.

Columns and labels:
Gd = assay type: physicochemical; settings: HPLC-UV
In short: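 Test compound at 0.25 mM (final) was incubated with 0.25 mM DOTA, DTPA, HP-DO3A or EDTA, or with 0.50 mM ZnCl₂. Buffers were 0.05 M acetate pH 5 or 0.05 M Tris pH 7.4, at room temperature (25°C) or 37.5°C, for up to 30 days. Intact compound remaining was measured by HPLC-UV (C18; 0.08% TFA acetonitrile/water).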

[1] = Plasma stability, rat plasma; assay type: in vitro ADME; settings: 0.5 mM, 37°C, HPLC; for average remaining percentage of intact MT218: n = 2
In short: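 Test compound at 0.5 mM was incubated in human, rat or dog plasma at 37°C for up to 48 h, with PBS as control. Samples were mixed with methanol, centrifuged, and the intact compound was quantified by analytical reversed-phase (C18) HPLC.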

[2] = Metabolic stability in human hepatocytes; assay type: in vitro ADME; settings: 2 hours of incubation, LC-MS/MS
[3] = Metabolic stability in CD1 mouse hepatocytes; assay type: in vitro ADME; settings: 2 hours of incubation, LC-MS/MS
CYP2D6 = CYP2D6 (Homo sapiens, UniProt P10635); assay: CYP2D6 inhibition in human liver microsomes; assay type: in vitro ADME; settings: 0.01, 0.1, 1, 10, and 100 μM, pooled human liver microsomes 0.5 mg/mL
OATP1B1 = OATP1B1 (Homo sapiens, UniProt Q9Y6L6); assay: OATP1B1 inhibition, HEK293 cells; assay type: in vitro ADME; settings: 1, 5, 10, 50, and 100 μM
OAT3 = OAT3 (Homo sapiens, UniProt Q8TCC7); assay: OAT3 inhibition, HEK293 cells; assay type: in vitro ADME; settings: 1, 5, 10, 50, and 100 μM
MATE1 = MATE1 (Homo sapiens, UniProt Q96FL8); assay: MATE1 inhibition, HEK293 cells; assay type: in vitro ADME; settings: 1, 5, 10, 50, and 100 μM
MATE2K = MATE2K (Homo sapiens, UniProt Q86VL8); assay: MATE2K inhibition, HEK293 cells; assay type: in vitro ADME; settings: 1, 5, 10, 50, and 100 μM
MAOA = MAOA (Homo sapiens, UniProt P21397); assay: SAFETYscan E/IC50 assay, MAOA; assay type: biochemical; settings: concentration range 0.005 to 100 μM
In short: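 Contract-laboratory in vitro panel of 78 targets, run in agonist and/or antagonist modes under provider SOPs over 0.005 to 100 μM. Panel formats included enzyme fragment complementation, FLIPR-based cellular assays, kinase binding and enzymatic assays.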

[4] = system: 78 common biological targets; assay: SAFETYscan 78-target panel; assay type: biochemical; settings: 0.005 to 100 μM
CNS functions = assay: CNS safety pharmacology; assay type: in vivo, rat; settings: SD rats, single IV 0.1, 0.3, and 1.0 mmol/kg, functional observational battery
In short: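 GLP study in SD rats, 5/sex/group, given a single IV dose of 0, 0.1, 0.3 or 1 mmol/kg. A functional observational battery was run at 0.25, 0.75, 1.5 and 4 h post-dose: home-cage, hand-held and open-field observations, responses to stimuli, forelimb grip strength and body temperature.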

[5] = Pharmacokinetics in beagle dogs; assay type: in vivo, dog; settings: for AUC: AUC 0-6h; for AUC / AUCINF / C0 / Cl / MRT / T1/2 / Vz: Gd by ICP-MS, NCA, n = 3
beagle dogs = assay: Single and repeated dose toxicity and toxicokinetics in beagle dogs; assay type: in vivo, dog; settings: for accumulation ratio AUC0–24h (D14)/AUC0–24h (D1) of Gd: 14 days
In short: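 GLP study in beagle dogs aged 6–7 months (M 7.34–10.58 kg, F 6.50–9.87 kg). Dosing was a single IV 0.70 mmol/kg or daily IV 0.07, 0.21 or 0.70 mmol/kg/d for 2 weeks, with saline placebo and a 2-week recovery. Clinical observation, organ weights and macro/microscopic histopathology were done. Gd accumulation ratio was AUC0–24h(D14)/AUC0–24h(D1).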

CYP2B6 = CYP2B6 (Homo sapiens, UniProt P20813); settings: 0.01, 0.1, 1, 10, and 100 μM, pooled human liver microsomes 0.5 mg/mL
CYP2C9 = CYP2C9 (Homo sapiens, UniProt P11712); assay: CYP2C9 inhibition in human liver microsomes; settings: 0.01, 0.1, 1, 10, and 100 μM, pooled human liver microsomes 0.5 mg/mL
[6] = beagle dog ♀, 0.04 mmol/kg single IV
[7] = beagle dog ♀, 0.1 mmol/kg single IV
[8] = beagle dog ♀, 0.2 mmol/kg single IV
[9] = beagle dog ♂, 0.04 mmol/kg single IV
[10] = beagle dog ♂, 0.1 mmol/kg single IV
[11] = beagle dog ♂, 0.2 mmol/kg single IV

MAOA, sequence (P21397 whole entry, species assumed, the tested form may be a part): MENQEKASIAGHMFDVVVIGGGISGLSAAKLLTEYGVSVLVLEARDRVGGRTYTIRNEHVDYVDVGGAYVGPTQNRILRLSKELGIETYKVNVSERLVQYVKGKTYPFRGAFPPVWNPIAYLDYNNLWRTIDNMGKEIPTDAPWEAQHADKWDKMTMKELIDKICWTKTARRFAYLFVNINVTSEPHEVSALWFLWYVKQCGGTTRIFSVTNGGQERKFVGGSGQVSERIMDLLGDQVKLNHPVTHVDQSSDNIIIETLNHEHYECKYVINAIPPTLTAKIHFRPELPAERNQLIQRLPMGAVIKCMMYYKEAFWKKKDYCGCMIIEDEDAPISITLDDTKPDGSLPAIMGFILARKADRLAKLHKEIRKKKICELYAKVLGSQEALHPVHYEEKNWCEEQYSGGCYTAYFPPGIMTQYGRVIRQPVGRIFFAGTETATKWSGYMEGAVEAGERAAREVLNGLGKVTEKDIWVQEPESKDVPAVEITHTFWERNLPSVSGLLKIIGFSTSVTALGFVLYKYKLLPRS
CYP2C9, sequence (P11712 whole entry): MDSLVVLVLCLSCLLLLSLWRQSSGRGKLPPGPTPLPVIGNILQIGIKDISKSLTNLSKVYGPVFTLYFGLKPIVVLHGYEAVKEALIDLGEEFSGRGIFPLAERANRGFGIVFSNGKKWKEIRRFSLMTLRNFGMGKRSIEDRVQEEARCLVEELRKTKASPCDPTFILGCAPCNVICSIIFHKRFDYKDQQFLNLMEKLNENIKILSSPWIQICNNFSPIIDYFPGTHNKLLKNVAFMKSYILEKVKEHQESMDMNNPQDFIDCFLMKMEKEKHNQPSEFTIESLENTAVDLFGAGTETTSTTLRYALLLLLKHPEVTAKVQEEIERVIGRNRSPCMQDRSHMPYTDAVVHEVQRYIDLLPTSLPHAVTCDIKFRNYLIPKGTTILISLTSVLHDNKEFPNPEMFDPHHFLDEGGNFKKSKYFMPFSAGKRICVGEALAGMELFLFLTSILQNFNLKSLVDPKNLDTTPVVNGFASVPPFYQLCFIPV
OATP1B1, sequence (Q9Y6L6 whole entry): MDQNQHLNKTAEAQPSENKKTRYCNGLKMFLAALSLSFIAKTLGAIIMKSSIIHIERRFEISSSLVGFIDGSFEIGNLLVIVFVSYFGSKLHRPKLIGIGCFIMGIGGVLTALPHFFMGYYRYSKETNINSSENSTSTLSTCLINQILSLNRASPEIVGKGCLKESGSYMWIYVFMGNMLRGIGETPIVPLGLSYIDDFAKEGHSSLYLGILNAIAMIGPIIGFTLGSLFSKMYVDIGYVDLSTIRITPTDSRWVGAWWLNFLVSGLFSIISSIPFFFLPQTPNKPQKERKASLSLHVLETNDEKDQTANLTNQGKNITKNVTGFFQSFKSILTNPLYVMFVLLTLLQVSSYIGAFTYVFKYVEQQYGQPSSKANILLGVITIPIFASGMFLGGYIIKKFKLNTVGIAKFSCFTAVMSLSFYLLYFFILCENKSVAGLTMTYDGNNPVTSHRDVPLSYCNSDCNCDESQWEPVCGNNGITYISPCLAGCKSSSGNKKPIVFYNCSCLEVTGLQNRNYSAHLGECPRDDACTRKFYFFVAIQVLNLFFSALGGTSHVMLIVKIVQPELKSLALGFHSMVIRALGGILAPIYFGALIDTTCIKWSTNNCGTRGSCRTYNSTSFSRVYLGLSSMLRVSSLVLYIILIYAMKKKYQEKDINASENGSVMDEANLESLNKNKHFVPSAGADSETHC
OAT3, sequence (Q8TCC7 whole entry): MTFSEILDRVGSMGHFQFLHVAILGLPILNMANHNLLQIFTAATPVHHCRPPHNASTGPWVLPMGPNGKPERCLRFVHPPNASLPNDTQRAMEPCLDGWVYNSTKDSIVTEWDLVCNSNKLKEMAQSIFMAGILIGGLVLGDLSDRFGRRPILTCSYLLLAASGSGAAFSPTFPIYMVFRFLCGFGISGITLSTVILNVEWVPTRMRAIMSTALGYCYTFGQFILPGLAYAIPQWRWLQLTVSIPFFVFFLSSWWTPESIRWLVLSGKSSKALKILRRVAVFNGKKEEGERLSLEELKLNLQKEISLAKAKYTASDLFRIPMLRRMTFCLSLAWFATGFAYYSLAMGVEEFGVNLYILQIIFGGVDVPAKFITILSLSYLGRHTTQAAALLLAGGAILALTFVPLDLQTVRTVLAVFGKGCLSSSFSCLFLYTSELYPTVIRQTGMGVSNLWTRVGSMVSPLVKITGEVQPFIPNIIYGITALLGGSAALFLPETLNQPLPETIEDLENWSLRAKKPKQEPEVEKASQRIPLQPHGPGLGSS
MATE2K, sequence (Q86VL8 1-566 isoform Q86VL8-3): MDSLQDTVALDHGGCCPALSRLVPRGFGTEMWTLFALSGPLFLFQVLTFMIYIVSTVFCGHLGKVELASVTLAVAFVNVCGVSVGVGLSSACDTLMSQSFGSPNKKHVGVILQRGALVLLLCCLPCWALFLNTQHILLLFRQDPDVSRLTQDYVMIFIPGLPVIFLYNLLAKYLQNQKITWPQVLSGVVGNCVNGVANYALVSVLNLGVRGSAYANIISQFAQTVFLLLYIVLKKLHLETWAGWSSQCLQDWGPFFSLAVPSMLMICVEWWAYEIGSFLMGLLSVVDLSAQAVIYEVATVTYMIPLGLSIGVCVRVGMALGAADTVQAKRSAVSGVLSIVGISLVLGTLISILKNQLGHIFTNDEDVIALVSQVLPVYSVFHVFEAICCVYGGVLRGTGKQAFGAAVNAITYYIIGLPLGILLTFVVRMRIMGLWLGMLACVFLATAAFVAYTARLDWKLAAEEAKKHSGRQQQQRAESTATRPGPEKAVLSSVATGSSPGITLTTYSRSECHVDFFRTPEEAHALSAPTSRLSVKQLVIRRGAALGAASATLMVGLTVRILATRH
CYP2D6, sequence (P10635 whole entry): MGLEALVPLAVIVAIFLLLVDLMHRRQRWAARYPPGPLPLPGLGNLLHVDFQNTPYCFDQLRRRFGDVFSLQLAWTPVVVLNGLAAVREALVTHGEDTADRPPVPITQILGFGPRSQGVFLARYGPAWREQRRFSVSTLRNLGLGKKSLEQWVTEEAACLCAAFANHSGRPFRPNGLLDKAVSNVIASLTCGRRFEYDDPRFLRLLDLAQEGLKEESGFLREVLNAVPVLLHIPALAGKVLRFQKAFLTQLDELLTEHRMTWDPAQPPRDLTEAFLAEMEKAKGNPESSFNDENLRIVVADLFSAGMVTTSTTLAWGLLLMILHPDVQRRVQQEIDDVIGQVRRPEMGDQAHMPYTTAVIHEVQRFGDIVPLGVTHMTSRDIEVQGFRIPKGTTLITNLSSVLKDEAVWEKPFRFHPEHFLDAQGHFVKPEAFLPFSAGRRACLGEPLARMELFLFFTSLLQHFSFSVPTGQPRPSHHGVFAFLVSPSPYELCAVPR
CYP2B6, sequence (P20813 whole entry): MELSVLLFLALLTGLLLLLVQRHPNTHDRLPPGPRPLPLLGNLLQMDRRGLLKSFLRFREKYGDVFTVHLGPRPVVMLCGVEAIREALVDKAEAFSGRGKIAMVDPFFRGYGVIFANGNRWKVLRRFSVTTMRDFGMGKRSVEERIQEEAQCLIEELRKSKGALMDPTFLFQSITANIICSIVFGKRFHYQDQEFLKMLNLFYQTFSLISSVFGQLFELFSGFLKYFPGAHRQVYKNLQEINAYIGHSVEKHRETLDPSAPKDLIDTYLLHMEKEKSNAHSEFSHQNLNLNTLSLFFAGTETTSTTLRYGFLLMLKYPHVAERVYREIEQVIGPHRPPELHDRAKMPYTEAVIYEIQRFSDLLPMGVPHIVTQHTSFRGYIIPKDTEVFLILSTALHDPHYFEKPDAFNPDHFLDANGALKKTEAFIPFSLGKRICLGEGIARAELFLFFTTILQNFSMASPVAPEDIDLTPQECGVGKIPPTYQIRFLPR
MATE1, sequence (Q96FL8 whole entry): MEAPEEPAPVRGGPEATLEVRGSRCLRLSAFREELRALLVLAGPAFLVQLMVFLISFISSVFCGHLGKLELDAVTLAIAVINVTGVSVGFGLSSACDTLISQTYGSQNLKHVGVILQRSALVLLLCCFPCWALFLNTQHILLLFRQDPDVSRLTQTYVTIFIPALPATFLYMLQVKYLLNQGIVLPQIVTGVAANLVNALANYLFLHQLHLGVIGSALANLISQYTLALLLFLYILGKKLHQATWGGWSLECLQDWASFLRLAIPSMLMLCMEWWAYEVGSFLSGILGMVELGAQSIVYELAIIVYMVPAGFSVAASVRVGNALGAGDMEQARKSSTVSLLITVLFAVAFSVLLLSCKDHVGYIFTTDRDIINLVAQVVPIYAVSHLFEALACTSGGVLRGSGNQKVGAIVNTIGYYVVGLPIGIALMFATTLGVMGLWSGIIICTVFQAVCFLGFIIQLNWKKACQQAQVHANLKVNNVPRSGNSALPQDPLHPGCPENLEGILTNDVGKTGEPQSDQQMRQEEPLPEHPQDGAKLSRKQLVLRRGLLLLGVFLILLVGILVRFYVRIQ

## ZD2-N3-Gd(HP-DO3A) [MT218]
Gd; pH 5 (0.05 M acetate), 25°C
  duration of chelation stability: at least 30 days
Gd; pH 5, 37.5°C, 0.50 mM ZnCl2, at least 30 days
  dissociation of MT218 in the presence of Zn(II) ions: did not cause dissociation
Gd; pH 5, 37.5°C, acetate buffer
  stability of MT218: stable
Gd; pH 5, 37.5°C, with 0.25 mM DOTA, DTPA, HP-DO3A or EDTA
  stability of MT218 in the presence of free chelating ligands: Loss of MT218 was observed
[1]; 1 h
  average remaining percentage of intact MT218: 74.87%
[1]; 3 h
  average remaining percentage of intact MT218: 20.54%
[1]; 6 h
  average remaining percentage of intact MT218: 4.61%
[1]; 28 h
  average remaining percentage of intact MT218: 0%
[1]; 48 h
  average remaining percentage of intact MT218: 0%
[1]
  enzymatic degradation half-life (t1/2): 97.8 min
[2]
  remaining MT218: 61.1%
[3]
  remaining MT218: 50.6%
CYP2D6
  inhibition of CYP2D6 activity: did not inhibit
OATP1B1
  inhibition of OATP1B1 transporter activity: no inhibition potential
OAT3
  inhibition of OAT3 transporter activity: no inhibition potential
MATE1
  inhibition of MATE1 transporter activity: no inhibition potential
MATE2K
  inhibition of MATE2K transporter activity: no inhibition potential
MAOA
  inhibition rate: 10.21%
[4]
  target-specific secondary pharmacologic activity: did not exhibit any notable target-specific secondary pharmacologic activity
CNS functions
  effect on parameters of CNS function: No MT218-related effect
[5]; [6]
  AUC: 38160 ng·h/mL
  AUCINF: 38470 ng·h/mL
  C0: 59.33 µg/mL
  Cl: 2.734 mL/min/kg
  MRT: 58.2 min
  T1/2: 44.4 min
  Vz: 0.17599 L/kg
[5]; [7]
  AUC: 93960 ng·h/mL
  AUCINF: 94170 ng·h/mL
  C0: 146.59 µg/mL
  Cl: 2.794 mL/min/kg
  MRT: 57.6 min
  T1/2: 40.2 min
  Vz: 0.16108 L/kg
[5]; [8]
  AUC: 138990 ng·h/mL
  AUCINF: 139150 ng·h/mL
  C0: 268.10 µg/mL
  Cl: 3.7757 mL/min/kg
  MRT: 47.4 min
  T1/2: 37.8 min
  Vz: 0.20593 L/kg
[5]; [9]
  AUC: 34800 ng·h/mL
  AUCINF: 34940 ng·h/mL
  C0: 50.97 µg/mL
  Cl: 3.0033 mL/min/kg
  MRT: 60.6 min
  T1/2: 45.6 min
  Vz: 0.19708 L/kg
[5]; [10]
  AUC: 89520 ng·h/mL
  AUCINF: 89780 ng·h/mL
  C0: 149.33 µg/mL
  Cl: 2.9287 mL/min/kg
  MRT: 57 min
  T1/2: 42 min
  Vz: 0.17773 L/kg
[5]; [11]
  AUC: 156540 ng·h/mL
  AUCINF: 156900 ng·h/mL
  C0: 286.90 µg/mL
  Cl: 3.367 mL/min/kg
  MRT: 52.8 min
  T1/2: 41.4 min
  Vz: 0.20164 L/kg
[5]; AUC(dose)/AUC(low dose), beagle dog ♀, 0.04 mmol/kg
  AUC Ratio: 1
[5]; AUC(dose)/AUC(low dose), beagle dog ♂, 0.04 mmol/kg
  AUC Ratio: 1
[5]; AUC(high dose)/AUC(low dose), beagle dog ♀, 0.2 mmol/kg
  AUC Ratio: 3.64
[5]; AUC(high dose)/AUC(low dose), beagle dog ♂, 0.2 mmol/kg
  AUC Ratio: 4.50
[5]; AUC(middle dose)/AUC(low dose), beagle dog ♀, 0.1 mmol/kg
  AUC Ratio: 2.46
[5]; AUC(middle dose)/AUC(low dose), beagle dog ♂, 0.1 mmol/kg
  AUC Ratio: 2.57
[5]; dogs, 0.1 mmol/kg IV
  mean plasma elimination half-life (t1/2): 41.4 min
Beagle dogs; dog, single dosing
  NOAEL: not established
Beagle dogs; dogs, any dose group, up to 0.70 mmol/kg/d
  mortality or moribundity: no mortality or morbidity; also recorded: No mortality or moribundity
Beagle dogs; dogs, any dose level
  clinical observations (body weight, food consumption, temperature, ophthalmoscopy, hematology, coagulation, clinical chemistry, urinalysis): No MT218-related changes
Beagle dogs; dogs, both sexes, repeated 0.21 mmol/kg/d and 0.70 mmol/kg/d
  pathological findings: reversible renal tubule degeneration
Beagle dogs; dogs, repeated daily IV dose for 14 days
  NOAEL: 0.07 mmol/kg/day
Beagle dogs; dogs, repeated low doses 0.07 mmol/kg/d
  pathological findings: No renal abnormality
Beagle dogs; dogs, single dose 0.70 mmol/kg, no longer evident on day 15
  pathological findings: mild bilateral tubule degeneration of proximal and distal tubules
Beagle dogs; dogs, single- and repeated-medium and high-dose groups, disappeared after dosing completion
  clinical signs during the dosing period: Sporadic symptoms of emesis, retching, and salivation
Beagle dogs; female dogs, high dose 0.70 mmol/kg/d IV
  accumulation ratio AUC0–24h (D14)/AUC0–24h (D1) of Gd: 1.00
Beagle dogs; female dogs, low dose 0.07 mmol/kg/d IV
  accumulation ratio AUC0–24h (D14)/AUC0–24h (D1) of Gd: 0.91
Beagle dogs; female dogs, medium dose 0.21 mmol/kg/d IV
  accumulation ratio AUC0–24h (D14)/AUC0–24h (D1) of Gd: 0.99
Beagle dogs; male dogs, high dose 0.70 mmol/kg/d IV
  accumulation ratio AUC0–24h (D14)/AUC0–24h (D1) of Gd: 1.02
Beagle dogs; male dogs, low dose 0.07 mmol/kg/d IV
  accumulation ratio AUC0–24h (D14)/AUC0–24h (D1) of Gd: 0.92
Beagle dogs; male dogs, medium dose 0.21 mmol/kg/d IV
  accumulation ratio AUC0–24h (D14)/AUC0–24h (D1) of Gd: 1.07
CYP2B6
  inhibition of CYP2B6 activity: did not inhibit
CYP2C9
  inhibition of CYP2C9 activity: did not inhibit
